From PubChem BioAssay AID652250 (Vanderbilt Specialized Chemistry Center, 2013) come the findings set out here.

Calls of active or inactive are those of the source.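 The calls were made as follows: active = compounds leaving under half of the peptide-driven platelet calcium rise; inactive = the rest.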

Sequence of Proteinase-activated receptor 4 (Homo sapiens) (Q96RI0 whole entry, looked up): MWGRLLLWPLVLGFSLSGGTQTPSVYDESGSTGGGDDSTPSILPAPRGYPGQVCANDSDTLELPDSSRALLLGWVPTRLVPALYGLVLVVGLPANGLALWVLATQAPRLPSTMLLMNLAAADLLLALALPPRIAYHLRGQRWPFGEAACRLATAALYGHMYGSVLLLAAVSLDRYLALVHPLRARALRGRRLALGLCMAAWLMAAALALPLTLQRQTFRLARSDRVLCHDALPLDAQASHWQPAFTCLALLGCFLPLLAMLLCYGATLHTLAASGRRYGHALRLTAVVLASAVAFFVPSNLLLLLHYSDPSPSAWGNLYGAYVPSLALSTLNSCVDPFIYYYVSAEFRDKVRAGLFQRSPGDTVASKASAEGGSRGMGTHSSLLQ

The assay addresses Proteinase-activated receptor 4 (Homo sapiens) (UniProt Q96RI0). Briefly: PAR4 antagonists in human platelets, cell-based, single concentration, washed platelets, Fluo4 calcium (AID 652250). Conditions: PAR4-AP calcium Fluo4 fluorescence, at 10 µM. The procedure, abridged: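 Test system: Fluo4-AM-loaded washed human platelets | Input: 10^8 platelets/mL | Signal: Fluorescence at 480/540 nm, 1 s intervals | Controls: PAR4-AP-stimulated DMSO control (100%) | Replication: Triplicate wells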
Consider `Cc1cc(-c2cn(Cc3ccccc3)c3ccccc23)cnc1F`, for which the “% of max PAR4-AP calcium response” value is “inactive”.

Consider `O=C(c1ccccc1)n1cc(-c2nc3cc(Cl)ccc3o2)cn1`, for which the “% of max PAR4-AP calcium response” value is “inactive”.

For the molecule `O=C(CSc1ncnc2c1c(-c1ccccc1)cn2-c1ccc(F)cc1)c1ccccc1`, the “% of max PAR4-AP calcium response” value was “inactive”.

Regarding `COc1cccc(/C=N/NC(=O)c2ccn(Cc3ccc(Cl)cc3Cl)n2)c1OC`, the “% of max PAR4-AP calcium response” value is “inactive”.

Consider `Cc1cccc(NC(=O)Cn2cc(C(=O)C(F)(F)F)c3ccccc32)c1`, for which the “% of max PAR4-AP calcium response” value is “inactive”.

In the case of `COc1ccc2c(c1)c(CC(=O)Nc1ccc(Cl)cn1)c(C)n2C(=O)c1ccc(Cl)cc1`, the “% of max PAR4-AP calcium response” value was “inactive”.

With `OCc1cn(Cc2ccccc2Cl)c2ccccc12`, the “% of max PAR4-AP calcium response” value is “inactive”.

Take `COCCCNC(=O)Cn1cc(C(=O)C(F)(F)F)c2ccccc21`: the “% of max PAR4-AP calcium response” value is “inactive”.

Regarding `Cc1ccc2c(c1)c1c3n2CCN(C(=O)CN2CCN(C(=O)c4ccco4)CC2)C3CCC1` (stereo not drawn), the “% of max PAR4-AP calcium response” value is “inactive”.

On to `OCCCNc1ncnc2c1c(-c1ccccc1)cn2-c1ccc(F)cc1`, for which the “% of max PAR4-AP calcium response” value is “inactive”.

With `Cc1ccc(-n2cc(-c3ccccc3)c3c(N4CC(C)OC(C)C4)ncnc32)cc1` (stereo not drawn), the “% of max PAR4-AP calcium response” value was “inactive”.

For `O=C(c1cn(Cc2ccc(F)cc2)c2ccccc12)C(F)(F)F`, the “% of max PAR4-AP calcium response” value is “inactive”.

`CCCOc1ccc(-c2cn(Cc3ccccc3)c3ccccc23)cc1`: the “% of max PAR4-AP calcium response” value is “inactive”.

Turning to `Cn1cc(C(=O)Cc2ccccc2)c2ccccc21`, the “% of max PAR4-AP calcium response” value is “inactive”.

For the molecule `Cn1cc(-c2cn(Cc3ccccc3)c3ccccc23)cn1`, the “% of max PAR4-AP calcium response” value is “inactive”.

With `Clc1ccc(-n2cc(-c3ccccc3)c3c(N4CCOCC4)ncnc32)cc1`, the “% of max PAR4-AP calcium response” value is “inactive”.

Consider `COc1ccc(OC)c(CNC(=O)CCCc2cn(C)c3ccccc23)c1`, for which the “% of max PAR4-AP calcium response” value is “inactive”.

Take `Cc1cc(O)cc(O)c1C(=O)Cc1cnn(-c2ccccc2)c1`: the “% of max PAR4-AP calcium response” value is “inactive”.

On to `CCOc1ccc(NC(=O)Cn2cc(C(=O)C(F)(F)F)c3ccccc32)cc1`, for which the “% of max PAR4-AP calcium response” value is “inactive”.

Regarding `CCc1nn(-c2ccccc2)c2nc(-c3ccccc3OC)c3cc(OC)c(OC)cc3c12`, the “% of max PAR4-AP calcium response” value was “inactive”.

Regarding `CCc1nn(-c2ccccc2)c2nc(-c3cccc(OC)c3)c3cc(OC)c(OC)cc3c12`, the “% of max PAR4-AP calcium response” value is “inactive”.

With `COc1ccccc1OCCCn1cc(C(=O)C(F)(F)F)c2ccccc21`, the “% of max PAR4-AP calcium response” value is “inactive”.

Regarding `Cc1ccc(OCCn2cc(C(=S)N3CCOCC3)c3ccccc32)cc1`, the “% of max PAR4-AP calcium response” value was “inactive”.

On to `Cn1cc(CC(=O)N2CCN(c3ccc([N+](=O)[O-])cc3)CC2)c2ccccc21`, for which the “% of max PAR4-AP calcium response” value is “inactive”.

For `Fc1ccc(Cn2cc(C(=S)N3CCCC3)c3ccccc32)cc1`, the “% of max PAR4-AP calcium response” value was “inactive”.

With `O=C(CCc1cn(Cc2ccccc2)c2ccccc12)NCCN1CCOCC1`, the “% of max PAR4-AP calcium response” value was “inactive”.

`FC(F)(F)c1cccc(-n2cc(-c3ccccc3)c3c(NC4CCCC4)ncnc32)c1`: the “% of max PAR4-AP calcium response” value was “inactive”.

For `CC(C)COc1ccc(-c2cn(Cc3ccccc3)c3ccccc23)cc1`, the “% of max PAR4-AP calcium response” value was “inactive”.

Regarding `CC(C)Nc1ncnc2c1c(-c1ccccc1)cn2-c1cccc(C(F)(F)F)c1`, the “% of max PAR4-AP calcium response” value is “inactive”.

`S=C(c1cn(Cc2ccc(Cl)cc2)c2ccccc12)N1CCCC1`: the “% of max PAR4-AP calcium response” value is “inactive”.

`c1ccc(Cn2cc(CN3CCN(c4ccccc4)CC3)c3ccccc32)cc1`: the “% of max PAR4-AP calcium response” value was “inactive”.

As for `CSc1ccc(-c2cn(Cc3ccccc3)c3ccccc23)cn1`, the “% of max PAR4-AP calcium response” value was “inactive”.

Turning to `Cc1cccc(-n2cc(-c3ccccc3)c3c(N4CCN(c5ccccc5)CC4)ncnc32)c1`, the “% of max PAR4-AP calcium response” value is “inactive”.
